Experimental data as given in ChEMBL document CHEMBL4689842, “EUbOPEN Chemogenomics Library wave 1” (2021).

System: Fibroblast
Experiment: Multiplex assay against human fibroblast
Type: toxicity, cell-based
In short: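 Imaging took place on a CQ1 microscope at 37°C and 5% CO2 once compound had been added to live cells stained at seeding with Hoechst33342, BioTracker Green Microtubule Cytoskeleton Dye, MitoTracker Red and Annexin V Alexa Fluor 680. CellPathfinder machine-learning gating classed cells as Hoechst high-intensity objects or normal cells, classed normal cells as having healthy, pyknosed or fragmented nuclei, and classed pyknosed cells as mitotic or apoptotic. Tubulin, mitochondrial-mass and membrane-permeability phenotypes are per cents of the healthy-nucleus cells.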

[1] = 12 h, 1 µM, compound concentration 1 uM, replicate 1
[2] = 12 h, 1 µM, compound concentration 1 uM, replicate 2
[3] = 12 h, 10 µM, compound concentration 10 uM, replicate 1
[4] = 12 h, 10 µM, compound concentration 10 uM, replicate 2
[5] = 24 h, 1 µM, compound concentration 1 uM, replicate 1
[6] = 24 h, 1 µM, compound concentration 1 uM, replicate 2
[7] = 24 h, 10 µM, compound concentration 10 uM, replicate 1
[8] = 24 h, 10 µM, compound concentration 10 uM, replicate 2
[9] = 48 h, 1 µM, compound concentration 1 uM, replicate 1
[10] = 48 h, 1 µM, compound concentration 1 uM, replicate 2
[11] = 48 h, 10 µM, compound concentration 10 uM, replicate 1
[12] = 48 h, 10 µM, compound concentration 10 uM, replicate 2

## CCOc1cc(C(=O)N2CCC(N3CCN(C)CC3)CC2)ccc1Nc1ncc2c(n1)N(C1CCCC1)c1ccccc1C(=O)N2C
[1]
  Population Apoptotic (%): 57%
  Population Fragmented Nuclei (%): 27%
  Population Healthy Nuclei (%): 42%
  Population Hoechst High Intensity Objects (%): 13%
  Population Membrane Permeable-Phenotype (%): 19%
  Population Mitochondria Different-Phenotype (%): 27%
  Population Mitotic Cells (%): 42%
  Population Normal (%): 86%
  Population Pyknosed Nuclei (%): 30%
  Population Tubulin-Different-Phenotype (%): 60%
  Total Cell Count: 200
[2]
  Population Apoptotic (%): 75%
  Population Fragmented Nuclei (%): 6%
  Population Healthy Nuclei (%): 80%
  Population Hoechst High Intensity Objects (%): 10%
  Population Membrane Permeable-Phenotype (%): 4%
  Population Mitochondria Different-Phenotype (%): 76%
  Population Mitotic Cells (%): 25%
  Population Normal (%): 89%
  Population Pyknosed Nuclei (%): 12%
  Population Tubulin-Different-Phenotype (%): 48%
  Total Cell Count: 67
[3]
  Population Apoptotic (%): 58%
  Population Fragmented Nuclei (%): 30%
  Population Healthy Nuclei (%): 44%
  Population Hoechst High Intensity Objects (%): 19%
  Population Membrane Permeable-Phenotype (%): 20%
  Population Mitochondria Different-Phenotype (%): 56%
  Population Mitotic Cells (%): 41%
  Population Normal (%): 80%
  Population Pyknosed Nuclei (%): 25%
  Population Tubulin-Different-Phenotype (%): 86%
  Total Cell Count: 84
[4]
  Population Apoptotic (%): 92%
  Population Fragmented Nuclei (%): 21%
  Population Healthy Nuclei (%): 50%
  Population Hoechst High Intensity Objects (%): 6%
  Population Membrane Permeable-Phenotype (%): 93%
  Population Mitochondria Different-Phenotype (%): 97%
  Population Mitotic Cells (%): 7%
  Population Normal (%): 93%
  Population Pyknosed Nuclei (%): 27%
  Population Tubulin-Different-Phenotype (%): 100%
  Total Cell Count: 69
[5]
  Population Apoptotic (%): 62%
  Population Fragmented Nuclei (%): 29%
  Population Healthy Nuclei (%): 49%
  Population Hoechst High Intensity Objects (%): 11%
  Population Membrane Permeable-Phenotype (%): 12%
  Population Mitochondria Different-Phenotype (%): 17%
  Population Mitotic Cells (%): 37%
  Population Normal (%): 88%
  Population Pyknosed Nuclei (%): 20%
  Population Tubulin-Different-Phenotype (%): 42%
  Total Cell Count: 205
[6]
  Population Apoptotic (%): 22%
  Population Fragmented Nuclei (%): 16%
  Population Healthy Nuclei (%): 72%
  Population Hoechst High Intensity Objects (%): 5%
  Population Membrane Permeable-Phenotype (%): 5%
  Population Mitochondria Different-Phenotype (%): 65%
  Population Mitotic Cells (%): 77%
  Population Normal (%): 94%
  Population Pyknosed Nuclei (%): 11%
  Population Tubulin-Different-Phenotype (%): 27%
  Total Cell Count: 71
[7]
  Population Apoptotic (%): 76%
  Population Fragmented Nuclei (%): 41%
  Population Healthy Nuclei (%): 26%
  Population Hoechst High Intensity Objects (%): 28%
  Population Membrane Permeable-Phenotype (%): 21%
  Population Mitochondria Different-Phenotype (%): 85%
  Population Mitotic Cells (%): 23%
  Population Normal (%): 71%
  Population Pyknosed Nuclei (%): 32%
  Population Tubulin-Different-Phenotype (%): 92%
  Total Cell Count: 74
[8]
  Population Apoptotic (%): 88%
  Population Fragmented Nuclei (%): 10%
  Population Healthy Nuclei (%): 30%
  Population Hoechst High Intensity Objects (%): 11%
  Population Membrane Permeable-Phenotype (%): 100%
  Population Mitochondria Different-Phenotype (%): 96%
  Population Mitotic Cells (%): 11%
  Population Normal (%): 88%
  Population Pyknosed Nuclei (%): 59%
  Population Tubulin-Different-Phenotype (%): 100%
  Total Cell Count: 85
[9]
  Population Apoptotic (%): 78%
  Population Fragmented Nuclei (%): 37%
  Population Healthy Nuclei (%): 51%
  Population Hoechst High Intensity Objects (%): 15%
  Population Membrane Permeable-Phenotype (%): 13%
  Population Mitochondria Different-Phenotype (%): 8%
  Population Mitotic Cells (%): 21%
  Population Normal (%): 84%
  Population Pyknosed Nuclei (%): 10%
  Population Tubulin-Different-Phenotype (%): 43%
  Total Cell Count: 213
[10]
  Population Apoptotic (%): 100%
  Population Fragmented Nuclei (%): 29%
  Population Healthy Nuclei (%): 67%
  Population Hoechst High Intensity Objects (%): 18%
  Population Membrane Permeable-Phenotype (%): 14%
  Population Mitochondria Different-Phenotype (%): 20%
  Population Mitotic Cells (%): 0%
  Population Normal (%): 81%
  Population Pyknosed Nuclei (%): 3%
  Population Tubulin-Different-Phenotype (%): 63%
  Total Cell Count: 116
[11]
  Population Apoptotic (%): 88%
  Population Fragmented Nuclei (%): 35%
  Population Healthy Nuclei (%): 26%
  Population Hoechst High Intensity Objects (%): 25%
  Population Membrane Permeable-Phenotype (%): 33%
  Population Mitochondria Different-Phenotype (%): 41%
  Population Mitotic Cells (%): 11%
  Population Normal (%): 75%
  Population Pyknosed Nuclei (%): 37%
  Population Tubulin-Different-Phenotype (%): 66%
  Total Cell Count: 60
[12]
  Population Apoptotic (%): 93%
  Population Fragmented Nuclei (%): 34%
  Population Healthy Nuclei (%): 46%
  Population Hoechst High Intensity Objects (%): 32%
  Population Membrane Permeable-Phenotype (%): 5%
  Population Mitochondria Different-Phenotype (%): 78%
  Population Mitotic Cells (%): 6%
  Population Normal (%): 67%
  Population Pyknosed Nuclei (%): 18%
  Population Tubulin-Different-Phenotype (%): 89%
  Total Cell Count: 120
